Laboratory results from article PMC6392825 (ChemistryOpen, 2019).
Converted amounts (≈) assume the structure as drawn.

Columns and labels:
[1] = Water solubility, shake flask method, 0.1 M phosphate buffer pH 6.8; type: physicochemical; settings: 37 °C, pH 6.8, aqueous buffer, thermodynamic from solid
[2] = Chemical antioxidant capacity, FRAP assay
[3] = system: HepG2; experiment: Cytotoxicity, mitochondrial activity; type: cell-based; settings: Homo sapiens, HepG2, 72 h, read-out: IC50 MTT
Procedure, shortened: (§1)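 Seeded at 20000 cells/well in DMEM and grown 24 h at 37 °C, 10% CO2. Medium was then replaced with serum-free medium holding test compound (25 mM DMSO stock) at various concentrations for 72 h, in triplicate; doxorubicin was the positive control. MTT (5 mg/mL stock in PBS) added for 2 h, formazan dissolved in DMSO, A570. IC50 derived from % surviving cells, reported as mean ± SD combined with SRB data.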

[4] = system: HT‐29; experiment: Cytotoxicity, mitochondrial activity; type: cell-based; settings: Homo sapiens, HT-29, 72 h, read-out: IC50 MTT
Procedure, shortened: as §1

[5] = system: Caco‐2; experiment: Cytotoxicity, mitochondrial activity; type: cell-based; settings: Homo sapiens, Caco-2, 72 h, read-out: IC50 MTT
Procedure, shortened: as §1

[6] = system: EA.hy926; experiment: Cytotoxicity, mitochondrial activity; type: cell-based; settings: Homo sapiens, EA.hy 926, 72 h, read-out: IC50 MTT
Procedure, shortened: as §1

[7] = system: HepG2; experiment: Cell growth inhibition, protein content; type: cell-based; settings: Homo sapiens, HepG2, 72 h, read-out: IC50 SRB
Procedure, shortened: (§2)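 Cell lines from ATCC, grown in DMEM+glutamax with 1% NEAA, 1% P/S and 10% FBS at 37 °C, 10% CO2. Seeded at 20000 cells/well for 24 h, then exposed to test compound (25 mM DMSO stock) for three days. Fixed with cold TCA for 1 h at 4 °C, stained 30 min with 0.4% SRB in 1% acetic acid, dissolved in 10 mM Tris, A490. Triplicate; IC50 given as mean ± SD combined with MTT data (n ≥ 3).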

[8] = system: HT‐29; experiment: Cell growth inhibition, protein content; type: cell-based; settings: Homo sapiens, HT-29, 72 h, read-out: IC50 SRB
Procedure, shortened: as §2

[9] = system: Caco‐2; experiment: Cell growth inhibition, protein content; type: cell-based; settings: Homo sapiens, Caco-2, 72 h, read-out: IC50 SRB
Procedure, shortened: as §2

[10] = system: EA.hy926; experiment: Cell growth inhibition, protein content; type: cell-based; settings: Homo sapiens, EA.hy 926, 72 h, read-out: IC50 SRB
Procedure, shortened: as §2

[11] = system: HepG2; experiment: Intracellular ROS assay; type: cell-based; settings: for change of intracellular ROS in words: HepG2, vs untreated control, 10 and 1 μM; for activity at 1 µM / activity at 10 µM: Homo sapiens, HepG2, read-out: Intracellular ROS, percentage compared to the untreated control cells (ROS/SRB)
Procedure, shortened: (§3)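 Cells seeded at 20000/well and grown 24 h at 37 °C, 10% CO2, then treated with test compound at 10 and 1 μM in serum-free medium. NAC and doxorubicin served as controls. After a PBS wash, cells were loaded with 20 μM DCFH-DA for 30 min, washed, and held 1 h in phenol red-free DMEM. Fluorescence read at ex 485/em 535 nm and normalized to SRB in the same well. Reported as % of untreated control, n ≥ 3, two-tailed t-test with unequal variances.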

[12] = system: HT‐29; experiment: Intracellular ROS assay; type: cell-based; settings: for activity at 1 µM / activity at 10 µM: Homo sapiens, HT-29, read-out: Intracellular ROS, percentage compared to the untreated control cells (ROS/SRB); for change of intracellular ROS in words: HT‐29, vs untreated control, 10 and 1 μM
Procedure, shortened: as §3

[13] = system: Caco‐2; experiment: Intracellular ROS assay; type: cell-based; settings: for activity at 1 µM / activity at 10 µM: Homo sapiens, Caco-2, read-out: Intracellular ROS, percentage compared to the untreated control cells (ROS/SRB)
Procedure, shortened: as §3

[14] = system: EA.hy926; experiment: Intracellular ROS assay; type: cell-based; settings: for activity at 1 µM / activity at 10 µM: Homo sapiens, EA.hy 926, read-out: Intracellular ROS, percentage compared to the untreated control cells (ROS/SRB); for change of intracellular ROS in words: EA.hy926, vs untreated control, 10 and 1 μM
Procedure, shortened: as §3

[15] = system: HepG2, HT‐29, Caco‐2 and EA.hy926; experiment: Antiproliferative activity, MTT and SRB assays taken together; type: cell-based
[16] = system: CHO‐K1; experiment: Intracellular ROS assay; type: cell-based, Chinese hamster; settings: CHO‐K1, vs untreated control, 10 and 1 μM
Procedure, shortened: as §3

COc1cc(/C=C/C(=O)/C=C(O)/C=C/c2ccncc2)ccc1O [3 c, (1E,4Z,6E)‐5‐Hydroxy‐1‐(4‐hydroxy‐3‐methoxyphenyl)‐7‐(pyridin‐4‐yl)hepta‐1,4,6‐triene‐3‐one]
solubility at 90 min [1]: 9 ± 0.6 µM (≈ 2.91 µg/mL)
solubility at 24 h [1]: 12.8 ± 1.1 µM (≈ 4.14 µg/mL)
FRAP (Trolox equivalent per μM) [2]: 0.56 Trolox equivalent per μM
FRAP (curcumin equivalent per μM) [2]: 0.54 curcumin equivalent per μM
antioxidant activity in words, FRAP [2]: comparable to ascorbic acid
IC50 [3]: 3.2 ± 0.8 µM
IC50 [4]: 4.9 ± 0.3 µM
IC50 [5]: 7.1 ± 0.4 µM
IC50 [6]: 6.1 ± 0.1 µM
IC50 [7]: 9.8 ± 0.6 µM
IC50 [8]: 48.8 ± 1.8 µM
IC50 [9]: 12 ± 0.7 µM
IC50 [10]: 3.7 ± 0.2 µM
change of intracellular ROS in words [11]: significantly increased ROS production
activity at 1 µM [11]: 104 ± 13.1%
activity at 10 µM [11]: 128 ± 4.4%
activity at 1 µM [12]: 93.4 ± 6.4%
activity at 10 µM [12]: 99.8 ± 11.4%
activity at 1 µM [13]: 89.8 ± 3.6%
activity at 10 µM [13]: 99.7 ± 1%
activity at 1 µM [14]: 100 ± 6.9%
activity at 10 µM [14]: 95.7 ± 3.5%
antiproliferative activity / cell growth inhibition in words [15]: comparable activity to the commercial doxorubicin drug

C(=C\c1c[nH]c2ccccc12)/c1cc(/C=C/c2cccs2)[nH]n1 [4 d, 3‐{(E)‐2‐[5‐((E)‐2‐(thiophen‐2‐yl)vinyl)‐1H‐pyrazol‐3‐yl]vinyl}‐1H‐indole]
solubility at 90 min [1]: 13.7 ± 0.5 µM (≈ 4.35 µg/mL)
solubility at 24 h [1]: 11.7 ± 2.3 µM (≈ 3.71 µg/mL)
FRAP (Trolox equivalent per μM) [2]: 0.33 Trolox equivalent per μM
FRAP (curcumin equivalent per μM) [2]: 0.32 curcumin equivalent per μM
IC50 [3]: 34.9 ± 0.8 µM
IC50 [4]: 4.2 ± 0.4 µM
IC50 [5]: 19.6 ± 4 µM
IC50 [6]: 6 ± 0.9 µM
IC50 [7]: 49.5 ± 2.1 µM
IC50 [8]: 9.7 ± 0.5 µM
IC50 [9]: 21.1 ± 0.3 µM
IC50 [10]: 9.5 ± 0.4 µM
change of intracellular ROS in words [11]: significantly increased ROS production
activity at 10 µM [11]: 985 ± 78.2%
change of intracellular ROS in words [12]: higher ROS signal
activity at 1 µM [12]: 463 ± 42.7%
activity at 10 µM [12]: 384 ± 47.5%
change of intracellular ROS in words ([13]; Caco‐2, vs untreated control, 10 and 1 μM): significantly increased ROS production
activity at 1 µM [13]: 458 ± 97.5%
activity at 10 µM [13]: 382 ± 62.6%
change of intracellular ROS in words [14]: significantly increased ROS production
activity at 1 µM [14]: 483.9 ± 1.4%
activity at 10 µM [14]: 402 ± 23.4%
change of intracellular ROS in words [16]: significantly increased ROS

COc1cc(/C=C/c2cc(/C=C/c3ccncc3)[nH]n2)ccc1O [4 b, 2‐Methoxy‐4‐{(E)‐2‐[5‐((E)‐2‐(pyridin‐4‐yl)vinyl)‐1H‐pyrazol‐3‐yl]vinyl}phenol]
solubility at 90 min [1]: 16.8 ± 1.6 µM (≈ 5.37 µg/mL)
solubility at 24 h [1]: 12.8 ± 1.4 µM (≈ 4.09 µg/mL)
FRAP (Trolox equivalent per μM) [2]: 0.43 Trolox equivalent per μM
FRAP (curcumin equivalent per μM) [2]: 0.42 curcumin equivalent per μM
IC50 [3]: 56.7 ± 0.5 µM
IC50 [4]: 49 ± 0.7 µM
IC50 [5]: 39.3 ± 1.2 µM
IC50 [6]: 35.7 ± 0.1 µM
IC50 [7]: 54.6 ± 0.3 µM
IC50 [8]: 47.4 ± 0.2 µM
IC50 [9]: 46.5 ± 0.5 µM
IC50 [10]: 51.8 ± 0.3 µM
change of intracellular ROS in words [11]: significantly increased ROS production
activity at 1 µM [11]: 135 ± 14.1%
activity at 10 µM [11]: 123 ± 11.4%
activity at 1 µM [12]: 111 ± 16.2%
activity at 10 µM [12]: 114 ± 12.3%
activity at 1 µM [13]: 106 ± 4.6%
activity at 10 µM [13]: 94.3 ± 6.7%
change of intracellular ROS in words [14]: decreased intracellular ROS
activity at 1 µM [14]: 86.9 ± 1.6%
activity at 10 µM [14]: 80.6 ± 6.8%
change of intracellular ROS in words [16]: significantly increased ROS

COc1cc(/C=C/C(=O)/C=C(O)/C=C/c2ccc[nH]2)ccc1O [3 f, (1E,4Z,6E)‐5‐Hydroxy‐1‐(4‐hydroxy‐3‐methoxyphenyl)‐7‐(1H‐pyrrol‐2‐yl)hepta‐1,4,6‐trien‐3‐one]
solubility at 90 min [1]: 20.9 ± 1.7 µM (≈ 6.51 µg/mL)
solubility at 24 h [1]: 18.3 ± 0.4 µM (≈ 5.7 µg/mL)
FRAP (Trolox equivalent per μM) [2]: 0.56 Trolox equivalent per μM
FRAP (curcumin equivalent per μM) [2]: 0.54 curcumin equivalent per μM
antioxidant activity in words, FRAP [2]: comparable to ascorbic acid
IC50 [3]: 31.7 ± 0.6 µM
IC50 [4]: 33.9 ± 0.4 µM
IC50 [5]: 17.1 ± 0.4 µM
IC50 [6]: 45.6 ± 0.9 µM
IC50 [7]: 7.1 ± 0.2 µM
IC50 [8]: 36.1 ± 2.3 µM
IC50 [9]: 15.9 ± 2 µM
IC50 [10]: 33.8 ± 1.4 µM
change of intracellular ROS in words [11]: significantly increased ROS production
activity at 1 µM [11]: 98.9 ± 2.9%
activity at 10 µM [11]: 216 ± 13.7%
change of intracellular ROS in words [12]: higher ROS signal
activity at 1 µM [12]: 117 ± 10.5%
activity at 10 µM [12]: 109 ± 2.6%
activity at 1 µM [13]: 125 ± 3.5%
activity at 10 µM [13]: 147 ± 12%
activity at 1 µM [14]: 125 ± 9.7%
activity at 10 µM [14]: 132 ± 12.7%
change of intracellular ROS in words [16]: significantly increased ROS

COc1cc(/C=C/c2cc(/C=C/c3cccc4cnccc34)[nH]n2)ccc1O [4 c, 2‐Methoxy‐4‐{(E)‐2‐[5‐((E)‐2‐(isoquinolin‐5‐yl)vinyl)‐1H‐pyrazol‐3‐yl]vinyl}phenol]
solubility at 90 min [1]: 6.4 ± 0.2 µM (≈ 2.36 µg/mL)
solubility at 24 h [1]: 7 ± 0.2 µM (≈ 2.59 µg/mL)
FRAP (Trolox equivalent per μM) [2]: 0.15 Trolox equivalent per μM
FRAP (curcumin equivalent per μM) [2]: 0.14 curcumin equivalent per μM
IC50 [3]: 6.7 ± 0.4 µM
IC50 [4]: 37.7 ± 1.3 µM
IC50 [5]: 58.7 ± 2 µM
IC50 [6]: 38.8 ± 0.4 µM
IC50 [7]: 28.3 ± 4.7 µM
IC50 [8]: > 75 µM
IC50 [9]: 60.3 ± 3.5 µM
IC50 [10]: > 75 µM
change of intracellular ROS in words [11]: significantly decreased ROS signal
activity at 1 µM [11]: 74.7 ± 2.9%
activity at 10 µM [11]: 88 ± 10.6%
activity at 1 µM [12]: 94.4 ± 3.4%
activity at 10 µM [12]: 86.4 ± 8.2%
activity at 1 µM [13]: 108 ± 18.6%
activity at 10 µM [13]: 102 ± 17.3%
activity at 1 µM [14]: 89.9 ± 2.5%
activity at 10 µM [14]: 99.2 ± 5%
antiproliferative activity / cell growth inhibition in words [15]: comparable activity to the commercial doxorubicin drug
